From the EternaBench riboswitch data come the findings set out here.

The subject of this data set is MS2 coat protein. The experiment in a line: apparent Kd, MS2 coat protein; higher = weaker binding; RNA-MaP array; FMN 200 µM where present. The method in brief: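 Designs on Illumina sequencing-chip clusters, transcribed by stalled E. coli RNA polymerase, were exposed to SNAP-549-labelled MS2 coat protein in doubling steps from 0.7 or 1.5 nM up to 3 µM, without and then with constant ligand. The buffer held 100 mM Tris-HCl pH 7.5, 80 mM KCl, 4 mM MgCl2, BSA, DTT, yeast tRNA and Tween-20. Apparent Kd values are medians of filtered per-cluster binding-curve fits to green signal normalised to red-channel RNA signal and control-cluster median Fmax.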

Setting [1] is: designed as: OFF switch for flavin mononucleotide, no ligand.
[2] abbreviates: ligand present: flavin mononucleotide, designed as: OFF switch for flavin mononucleotide.
The mark [3] stands for this setting: designed as: ON switch for flavin mononucleotide, no ligand.
Where [4] appears, read: ligand present: flavin mononucleotide, designed as: ON switch for flavin mononucleotide.

“UUUCAGUCAGGAUAUCGUUAAUUUAAUUGUUUGUAUUAGUUCGAGAAGGGACAUGAGGAUCACCCAUGUACUUU”: the “apparent Kd” value under setting [1] was 24.3 nM and the “apparent Kd” value under setting [2] turned out to be 25.5 nM.

With “GCGUAAAAGAUCCUAUUUAUCUACAUGAGGAUCACCCAUGUGCAGGAUAUGCUAUAUUUAAUAUAGCAGAAGGGCAAUAACCGC”, the “apparent Kd” value by setting is: under setting [1], 45.6 nM; under setting [2], 248 nM.

On to “GGAGCUCACAUGAACAUGAGGAUCACCCAUGUAACUAGACAUGAGGAUAUGGAUCCUAAUUGGAUCCAGAAGGCAUGGAGCUCC”, for which the “apparent Kd” value by setting is: under setting [3], 161 nM; under setting [4], 27.9 nM.

Consider “AAUUACAUGUAGAAGGUACUUAAUUAAGUGUUGUAAGGAUAUACCAAUUUAUUAGAUUUAAAGAUACAUGAGGAUCACCCAUGU”, for which the “apparent Kd” value is, setting by setting: under setting [3], 12.1 nM; under setting [4], 9.76 nM.

For “CAUGUCCUCACAGGAUAUGCUGGACUUUGUCCAGCAGAAGGGUGAACAUGAGGAUCACCCAUGUAAUGGACAUGUAUAUUUAAU”, the “apparent Kd” value by setting is: under setting [3], 801 nM; under setting [4], 50.9 nM.

Regarding “UUGGCGCGAUCCUUGGUCUCACAUGAGGAUCACCCAUGUAGAGAGGAUAUGCAUAGGGCCCAAUGGCAGAAGGCUCUACAUGAG”, the “apparent Kd” value reads like this: under setting [1], 67.1 nM; under setting [2], 71.2 nM.

With “GUAGAGUAAGGAUAUGCAGAAUAGGAUAGAAUGGAUAGAAUGCAGAAGGUACAUGAGGAUCACCCAUGUAAUGU”, the “apparent Kd” value by setting is: under setting [1], 19.8 nM; under setting [2], 21.6 nM.

In the case of “GUGCUGCAGCUGUGCACGAGACAUGAGGAUCACCCAUGUGACAGAAGGGACUUGUUAAAGGUAGGUCAGGAUAUGUCUUAAAAG”, the “apparent Kd” value runs as follows: under setting [3], 107 nM; under setting [4], 37.3 nM.

For the sequence “GGGCUCCCGCAGAAGGUGACAAAGUGUUCAUGUCAAGGAUAUGUGGUUCACAUGAGGAUCACCCAUGUAGGGCCCGUUAGGAAC”, the “apparent Kd” value by setting is: under setting [3], 97.3 nM; under setting [4], 23.9 nM.

In the case of “UUGUUACAUGAGGAUCACCCAUGUGAGGAUAUGGUUCGGUACUGUCAUGUCGCGUACUCCAGAAGGCACAUGUU”, the “apparent Kd” value reads like this: under setting [1], 97.1 nM; under setting [2], 303 nM.

For “UGUUGUAUUACAGGAUAUCUAUGAUUUUUGUUUAGAGAAGGGUAUUCACAUGAGGAUCACCCAUGUAUAUACGAGGAAGUUGUG”, the “apparent Kd” value came out at 60.3 nM under setting [3] and 74.7 nM under setting [4].

For the sequence “AAAAAGUCAGGAUAUUCGGAUAGGAAAACGAAAACCUAUCCGAAGAAGGGACAUGAGGAUCACCCAUGUAAAAA”, the “apparent Kd” value turned out to be 27.4 nM under setting [1] and 46.5 nM under setting [2].

With “UACCCUUGUGAGAAGGCGCCGCAGAUUUUACGGCGAGGAUAUCACAUGAGGAUCACCCAUGUUCCUGAGCCUACAAGUGUGGGC”, the “apparent Kd” value worked out at 338 nM under setting [1] and 313 nM under setting [2].

For “GUUGUAUUAAGUUCAUACUAUAUGAUAGAAGGUGAAAGAUAGACAUGAGGAUCACCCAUGUAAUUCAAGGAUAUGUAGUUACUC”, the “apparent Kd” value turned out to be 28.4 nM under setting [3] and 20.4 nM under setting [4].

Take “UUUGUUUUGCAAGGAUAUGUUUAAUUUUAUUUUCCUUACACAUGAGGAUCACCCAUGUUAUACUUACAGAAGGUGCGUAAUUUG”: the “apparent Kd” value under setting [1] was found to be 158 nM and the “apparent Kd” value under setting [2] came to 151 nM.

“AAAGUUCGAGGAUAUCUACUUAGCUACAUGAGGAUCACCCAUGUUAUCCUCCCGCUGGGAAGAGAAGGCGGUUAAA”: the “apparent Kd” value under setting [1] worked out at 36.5 nM and the “apparent Kd” value under setting [2] worked out at 210 nM.

Consider “AAAAAGGCAGGAUAUACAUGAGGAUCACCCAUGUAAAGAAAAGAAAGAUCCAAAGAAAGUAGAAGGGCCAAAAA”, for which the “apparent Kd” value stood at 74.8 nM under setting [1] and 286 nM under setting [2].

Turning to “AGAAACUACGAGAAGGACAUGUGGUCCUUCAGUUACAUGAGGAUCACCCAUGUAGGAUAUCGUAGUUUCAGGAUCGUGAGAUCG”, the “apparent Kd” value was 40.4 nM under setting [1] and 20.4 nM under setting [2].

Take “GGAUCGAGUGUGAGGAUAUGCUGGUCCUUGGAUCAGCAGAAGGCACAUGAGGAUCACCCAUGUCCAAACGGUCC”: the “apparent Kd” value amounted to 266 nM under setting [1] and 388 nM under setting [2].

Consider “AAAUACGGUCAAGGAUAUGUAUAAAAGAUAAGAAAACAUGAGGAUCACCCAUGUAUAUGGUGGGAACAGAAGGUGAAUAAGUAA”, for which the “apparent Kd” value by setting is: under setting [1], 182 nM; under setting [2], 142 nM.

For “GGUACGUCCACAGGAUAUGCGAAACAAGAAACCGCAGAAGGGUGAGGCGUCAGGACCCUGGACAUGAGGAUCACCCAUGUGCGU”, the “apparent Kd” value came to 113 nM under setting [3] and 15.4 nM under setting [4].

“AGAGACCUCACAGGAUAUGCUGGACUUUGUCCAGCAGAAGGGUGAAAACAUGAGGAUCACCCAUGUAUGGUCUCCAAAUUUAAC”: the “apparent Kd” value is 187 nM under setting [3] and 12.7 nM under setting [4].

“UUAUUAUAUGUAGGAUAUGUAUAUUAUUAUUGUGCAGAAGGACAUGAGGAUCACCCAUGUAUAUUAUUAUUAUAUAUUAUAUAU”: the “apparent Kd” value turned out to be 21.4 nM under setting [1] and 17.1 nM under setting [2].

In the case of “UAGAUGGGAGGAUAUGCAUAGAUACAGAUUCGUGUAGUGCUACAUGAGGAUCACCCAUGUAGAAGGCCCGUCUU”, the “apparent Kd” value runs as follows: under setting [1], 14.8 nM; under setting [2], 37.6 nM.

On to “AAGUCACGAAUAAUAAUAAGAUCUACAUGAGGAUCACCCAUGUAGGAUAUGCAGUGGAAUACACUGCAGAAGGACAUACGUGAC”, for which the “apparent Kd” value under setting [1] turned out to be 14.1 nM and the “apparent Kd” value under setting [2] was determined as 16.7 nM.

For “AGUCGGAGCAGAGGAUAUUACAUGAGGAUCACCCAUGUAGGUACCAAUAGCUGGAAACAGCAAUGUAAGAAGGCUGCUCCGACA”, the “apparent Kd” value by setting is: under setting [1], 259 nM; under setting [2], 281 nM.

Take “CAGUACUGAGGAUAUACAUGAGGAUCACCCAUGUGUUCCAGCUAGGAAACUAGCAAUUGUAGAAGGCAGUACUG”: the “apparent Kd” value under setting [1] is 59.2 nM and the “apparent Kd” value under setting [2] was 428 nM.

Turning to “UUAAUAUAUCAGGAUAUGAUUAUAUGUGUUGAAUCAGAAGGGAUAACAUGAGGAUCACCCAUGUUGUGGAGUGA”, the “apparent Kd” value by setting is: under setting [1], 69.3 nM; under setting [2], 206 nM.

In the case of “UUUAUAAAUUAGAAGGCGAGAUAAAAUACAAUAGACAUGAGGAUCACCCAUGUGUACCCAUGUUUUGAGGAUAUAGUCAUAUAU”, the “apparent Kd” value runs as follows: under setting [3], 804 nM; under setting [4], 536 nM.

Regarding “GCGGAACAUGAGGAUCACCCAUGUGGAGGGUGUAAAGGAUAUUAUAGAGAGAAGGUAGGGUAAGAAGGUUGCUGGG”, the “apparent Kd” value came to 843 nM under setting [3] and 763 nM under setting [4].

Regarding “CCCUCGGCGUGUAGAUACAUACAUGAGGAUCACCCAUGUGAGAAGGAUAUGCACGCGUGCUGCCGGCAGAAGGUCUAGAUGGUG”, the “apparent Kd” value under setting [1] was 25.4 nM and the “apparent Kd” value under setting [2] was 29.8 nM.

As to “AUUUCAAUCUAUACUAUACAAACAACAUGAGGAUCACCCAUGUAGGAUAUCGUAUGUAUCAACUACGAGAAGGACAUAAUCUUA”, the “apparent Kd” value was 13.7 nM under setting [1] and 13.4 nM under setting [2].

On to “UGUGAGAUGAUGUUAGAUAGGAGAACAUGAGGAUCACCCAUGUAGGAUAUUCAAAGACGAAGAUAGAAGAAGGACAUAGGUAUC”, for which the “apparent Kd” value amounted to 30.3 nM under setting [1] and 78.2 nM under setting [2].

Take “GGAGCACAUAUUAACAUGAGGAUCACCCAUGUCAAAAGACAUGAGGAUAUGGAUCCGAAAAGGAUCCAGAAGGCAUGGUGCUCC”: the “apparent Kd” value reads like this: under setting [3], 268 nM; under setting [4], 14.3 nM.

Regarding “CGCUGUCACGCAGGAUAUGCAUUGGAUUACAAUGCAGAAGGGCGAUCACAUGAGGAUCACCCAUGUGUAGACAGUGAAGAAGAG”, the “apparent Kd” value reads like this: under setting [3], 728 nM; under setting [4], 47.1 nM.

Turning to “GGAUGACAAAGUCAUCCUAUUCGAACAUGAGGAUCACCCAUGUAGGAUAUGCUACUCAAAGAGUAGCAGAAGGACAUGUGCCUU”, the “apparent Kd” value under setting [1] was found to be 32.6 nM and the “apparent Kd” value under setting [2] was determined as 178 nM.

Consider “UAGAAAGAUUAAUAUGAUUACAUGAGGAUCACCCAUGUAUAUAAGGAUAUCGACGUCAAUGACGUCGAGAAGGUAUAUACAUAA”, for which the “apparent Kd” value is 66.3 nM under setting [1] and 198 nM under setting [2].

Consider “AAUAGACAUGAGGAUCACCCAUGUGUAUAUGGGAGAGGAUAUACGGGACACAAGGGCGGAGUAGAAGGCUCGAGAC”, for which the “apparent Kd” value worked out at 149 nM under setting [3] and 146 nM under setting [4].

In the case of “ACUGGUCGAGGAUAUACAAUCGUGCUUCGGCACGUAAGAUCACAUGAGGAUCACCCAUGUAGAAGGCGACCAGU”, the “apparent Kd” value was 60.3 nM under setting [1] and 743 nM under setting [2].

Take “UAGCUCGUGUGAGGAUAUGCCGCCGUUUCGGCUGCAGAAGGUGCUACGUUACAUGAGGAUCACCCAUGUCUCUGUUGUUUCGUC”: the “apparent Kd” value turned out to be 32.5 nM under setting [3] and 30.5 nM under setting [4].

As to “GUGUACGGAGGAUAUAUGUGGGCAGGCUGACCUGCAGCUUCACAUGAGGAUCACCCAUGUAGAAGGCUGUACAC”, the “apparent Kd” value under setting [1] was 22.7 nM and the “apparent Kd” value under setting [2] was determined as 114 nM.

For “GGACAUGUACAGAAGGGCAAUUUAUUUAUUGAUUAUUUAGUUCUGUUUUGCAGGAUAUGUAAAACAUGAGGAUCACCCAUGUCC”, the “apparent Kd” value reads like this: under setting [3], 188 nM; under setting [4], 105 nM.

Regarding “GGGUACAUCGGAGGAUAUCAUGGAAAUACAUGAGGAUCACCCAUGUCGAUGGAGACAUCGGAGAUUGAGAAGGCCGAUGUACCG”, the “apparent Kd” value runs as follows: under setting [3], 27.3 nM; under setting [4], 6.38 nM.

“UAUAAAUUAAAAGGAUAUUCAUACCGGAAACGGACAUGAGGAUCACCCAUGUGGCGAAAGCCUUGGGAGAAGGUAUUAAAUAAU”: the “apparent Kd” value was found to be 268 nM under setting [3] and 263 nM under setting [4].

With “AAAGAAAGGUCAGGAUAUCCGUUAGUCGCGCAAGGAGAAGGGACCUCAUGGGUGCUGACACAUGAGGAUCACCCAUGUAAAAUA”, the “apparent Kd” value is, setting by setting: under setting [1], 65.5 nM; under setting [2], 23.1 nM.

Turning to “UUUAUUUCGGCAGGAUAUACAUGUAUAUAUAUUUCUUUAUAUCUUAUUACAUGAGGAUCACCCAUGUAGAAGGGCCUUCUUAUC”, the “apparent Kd” value runs as follows: under setting [1], 47.7 nM; under setting [2], 46 nM.

For the sequence “AAGUCGUGAGGAUAUACAUGGAUAUACAUUUAUGUAGAACUACAUGAGGAUCACCCAUGUAGAAGGCACGAAUA”, the “apparent Kd” value is, setting by setting: under setting [1], 56.2 nM; under setting [2], 147 nM.

Turning to “ACAUGAGGAUCACCCAUGUAGAAUGGAGAAGGUAGAUACUUGUGACUCUCCCAUGUACAUAGGACUGAGGAUAUUCUAAUAAUU”, the “apparent Kd” value runs as follows: under setting [3], 49.6 nM; under setting [4], 40.2 nM.

Broadly, the apparent Kd is a dissociation constant that holds for the conditions of the assay.
